The source of these data is ChEMBL document CHEMBL3425424, “Anti-inflammatory coumarin and benzocoumarin derivatives from Murraya alata” (J Nat Prod, 2015).

The test system of data set [1] is RAW264.7. Nature of the data set: Antiinflammatory activity against mouse RAW264.7 cells assessed as reduction of LPS-induced NO production after 24 hrs. The class given is functional, cell-based. The note with it: RAW264.7, 24 h. Put shortly: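 RAW 264.7 murine macrophages were grown in DMEM with 10% FBS, penicillin and streptomycin at 37 °C under 5% CO2. Cells were seeded at 1 × 10^5 per well and given 1.0 μg/mL LPS (E. coli 0111:B4) with or without compound for 24 h at 37 °C. Supernatant NO was read by Griess reagent (10 min, room temperature, dark) at OD 540 nm against a sodium nitrite standard curve. Indomethacin was the positive control; three parallel runs, mean ± SD.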

Data set [2] concerns RAW264.7. Nature of the data set: Cytotoxicity against mouse RAW264.7 cells assessed as cell survival at 80 uM after 24 hrs by MTT assay. The class given is cell-based. Conditions: raw264.7, 24 h. Put shortly:
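Viability of RAW 264.7 murine macrophages was read by MTT assay. Cells were kept in DMEM with 10% FBS, 100 U/mL penicillin and 100 μg/mL streptomycin, humidified, 37 °C, 5% CO2.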

For orientation: IC50 means the midpoint of a concentration-inhibition curve. As to `COc1cc(OC)c2ccc(=O)oc2c1CC=C(C)C`, the IC50 with RAW264.7 [1] is 33.1 µM. Further, in the data set on RAW264.7 [2], the Activity result was “Non-toxic”.
Regarding `COc1cc(OC)c2ccc(=O)oc2c1CC(C)(C)C=O`, the IC50 in the data set with RAW264.7 [1] was 12.4 µM. Besides, the Activity entry in the data set on RAW264.7 [2] is “Non-toxic”.
`COc1cc(OC)c2ccc(=O)oc2c1CC(C)(C)C(=O)O`: the IC50 with RAW264.7 [1] was found to be 12.4 µM. Also, the Activity result in the data set on RAW264.7 [2] was “Non-toxic”.
Taken in the same sequence, the figures for `COc1cc(OC)c2ccc(=O)oc2c1CC(=O)C(C)C` were 20.6 µM and “Non-toxic”.
On the same counts, the results for `C=C(C)/C=C/c1c(OC)cc(OC)c2ccc(=O)oc12` are 12.4 µM and “Non-toxic”.
In the case of `COc1cc(OC)c2ccc(=O)oc2c1/C=C/C(C)C`, in the data set with RAW264.7 [1], the IC50 is 20.5 µM. Moreover, the Activity result with RAW264.7 [2] is on record as “Non-toxic”.
On the same counts, the results for `CC(C)=CCc1cc2ccc(=O)oc2c2c1OC(C)(C)C=C2` are 12.4 µM and “Non-toxic”.
On the same counts, the results for `C=C(C)/C=C\c1c(OC)cc(OC)c2ccc(=O)oc12` are 14.5 µM and “Non-toxic”.
On the same counts, the results for `C=C(C)[C@H](O)[C@H](OCC)c1c(OC)ccc2ccc(=O)oc12` are 12.4 µM and “Non-toxic”.
As for `COc1cc(OC)c2ccc(=O)oc2c1C(=O)C(=O)C(C)C`, in the data set on RAW264.7 [1], the IC50 came to 12.4 µM. Further, the Activity result with RAW264.7 [2] is recorded as “Non-toxic”.
`COc1ccc2ccc(=O)oc2c1C(=O)C(=O)C(C)C`: the Activity entry with RAW264.7 [2] is on record as “Non-toxic”.
For the compound `COc1cc(OC)c2ccc(=O)oc2c1CC=O`, the IC50 in the data set with RAW264.7 [1] was found to be 13.8 µM. Moreover, in the data set on RAW264.7 [2], the Activity result is “Non-toxic”.
`C=C(C)Cc1c(OC)cc(OC)c2ccc(=O)oc12`: the IC50 in the data set with RAW264.7 [1] was found to be 12.4 µM. The Activity result with RAW264.7 [2] is given as “Non-toxic”.
On the same counts, the results for `COc1cc(OC)c2ccc(=O)oc2c1C/C=C(\C)C=O` are 28.3 µM and “Non-toxic”.
Taken in the same sequence, the figures for `CCOC(C)(C)[C@@H](O)Cc1c(OC)c(OC)c(OC)c2ccc(=O)oc12` were 34.2 µM and “Non-toxic”.
Taken in the same sequence, the figures for `COc1c(OC)c(/C=C/C(C)(C)O)c2oc(=O)ccc2c1OC` were 12.4 µM and “Non-toxic”.
As for `COc1c(OC)c(CC=C(C)C)c2oc(=O)ccc2c1OC`, the IC50 in the data set with RAW264.7 [1] was 12.4 µM. Also, in the data set on RAW264.7 [2], the Activity result is “Non-toxic”.
On the same counts, the results for `COc1cc2cc(COC(=O)CC(C)C)ccc2c2oc(=O)ccc12` are 9.1 µM and “Non-toxic”.
Taken in the same sequence, the figures for `COc1cc2cc(C)ccc2c2oc(=O)ccc12` were 12.4 µM and “Non-toxic”.
With `COc1c(OC)c(CC(O)C(C)(C)O)c2oc(=O)ccc2c1OC` (centres undefined), in the data set with RAW264.7 [1], the IC50 came out at 12.4 µM. Besides, the Activity result with RAW264.7 [2] is reported as “Non-toxic”.
On the same counts, the results for `COc1cc(OC)c2ccc(=O)oc2c1C[C@@H](O)C(C)(C)O` are 12.4 µM and “Non-toxic”.
Turning to `C=C(C)[C@H](Cc1c(OC)ccc2ccc(=O)oc12)OO`, the IC50 in the data set with RAW264.7 [1] was 12.4 µM. Besides, the Activity entry in the data set on RAW264.7 [2] is on record as “Non-toxic”.
On the same counts, the results for `C=C(C)C(O)C(OCC)c1c(OC)ccc2ccc(=O)oc12` (centres undefined) are 43.3 µM and “Non-toxic”.
As to `C=C(C)[C@@H](O)Cc1c(OC)cc(OC)c2ccc(=O)oc12`, the IC50 in the data set with RAW264.7 [1] amounted to 12.4 µM. For the same compound, the Activity entry in the data set with RAW264.7 [2] is recorded as “Non-toxic”.
Taken in the same sequence, the figures for `COc1ccc2ccc(=O)oc2c1C(O)C(=O)C(C)C` (centres undefined) were 12.4 µM and “Non-toxic”.
`COc1cc(OC)c2ccc(=O)oc2c1/C=C/C(C)=O`: in the data set on RAW264.7 [1], the IC50 was 6 µM. For the same compound, the Activity entry with RAW264.7 [2] was “Non-toxic”.
`CCOC(C)(C)C(O)Cc1c(OC)cc(OC)c2ccc(=O)oc12` (centres undefined): the IC50 in the data set on RAW264.7 [1] is 31.9 µM. For the same compound, in the data set with RAW264.7 [2], the Activity entry is “Non-toxic”.
On the same counts, the results for `COc1cc2c(c3oc(=O)ccc13)C=CC(C)(C)O2` are 12.4 µM and “Non-toxic”.
As for `C=C(C)[C@H](O)[C@H](O)c1c(OC)ccc2ccc(=O)oc12` (relative stereo), in the data set on RAW264.7 [1], the IC50 is 12.4 µM. Also, the Activity entry in the data set on RAW264.7 [2] is recorded as “Non-toxic”.
Turning to `COc1ccc2ccc(=O)oc2c1` [HERNIARIN], the IC50 with RAW264.7 [1] amounted to 12.4 µM. The Activity entry in the data set on RAW264.7 [2] is listed as “Non-toxic”.
`COc1ccc2c(c1)c(CC(=O)O)c(C)n2C(=O)c1ccc(Cl)cc1` [INDOMETHACIN]: in the data set with RAW264.7 [1], the IC50 came to 6.3 µM.
As to `COc1ccc2ccc(=O)oc2c1C(C=O)=C(C)C` [MURRALONGIN], the IC50 with RAW264.7 [1] amounted to 12.4 µM. Also, in the data set with RAW264.7 [2], the Activity entry is recorded as “Non-toxic”.
On the same counts, the results for `COc1ccc2ccc(=O)oc2c1CC=C(C)C` [OSTHOLE] are 12.4 µM and “Non-toxic”.
